# Experimental data published in paper PMC12707241 (RSC Chemical Biology, 2025).
# Like-named read-outs stand apart in the source and are kept apart here.
# Tests used:
# SIRT5 [1] = conditions: cited from earlier work
# SIRT5 [2] = conditions: cited from earlier work; remark: listed apart in the source
# HEK293 cells = assay: Intracellular NAD+ level, HEK293 cells; format: cell-based, human; conditions: HEK293, 1 mM, 6 h
# How it was run: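 HEK293 cells (DMEM, 10% FBS, 37 °C, 5% CO2) incubated with 1 mM NR or NARH for 6 h. Harvested, counted by hemocytometer, pelleted, and extracted in ice-cold 7% perchloric acid (three vortex/ice-sonication cycles). NAD+ measured by enzymatic cycling assay. Three independent experiments ± SD; Student's t-test.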
# [3] = physiological NAM concentrations
Compound,effect on deacetylase activity of SIRT5 (SIRT5 [1]; [3]),effect on desuccinylase activity of SIRT5 (SIRT5 [2]; [3]),intracellular NAD+ content (HEK293 cells),effect on deacetylase activity of SIRT5 (SIRT5 [1]),effect on desuccinylase activity of SIRT5 (SIRT5 [2])
"NC(=O)c1cccnc1 [NAM, nicotinamide]",negligible changes,potently inhibit,–,–,–
"NC(=O)c1ccc[n+]([C@@H]2O[C@H](CO)[C@@H](O)[C@H]2O)c1 [NR, nicotinamide riboside]",–,–,nearly two-fold increase,selectively activates,negligible changes
